# Experimental data from PMC3142331 (Molecular cell, 2011).
# What was measured:
# [1] = target: Mce-V372Y/C383Y (Mus musculus, UniProt O55236, C383Y/V372Y); experiment: fluorescence polarization binding; settings: pH 7.0, 23°C
# [2] = system: Mce F367N; experiment: fluorescence polarization binding; set-up: species or system mouse; settings: pH 7.0, 23°C; versus wild-type
# Method in brief: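 N-terminally fluorescein-labelled 11-aa CTD peptide (phosphorylated at central Ser2 and Ser5) was titrated with increasing concentrations of E. coli-expressed recombinant Mce protein, wild-type or mutant. Polarization was read at 23°C, pH 7.0, and Kd was derived from the binding curves. Three independent experiments were run in triplicate; error is one standard deviation.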
# Chain of Mce-V372Y/C383Y (O55236 227-567 V372Y/C383Y): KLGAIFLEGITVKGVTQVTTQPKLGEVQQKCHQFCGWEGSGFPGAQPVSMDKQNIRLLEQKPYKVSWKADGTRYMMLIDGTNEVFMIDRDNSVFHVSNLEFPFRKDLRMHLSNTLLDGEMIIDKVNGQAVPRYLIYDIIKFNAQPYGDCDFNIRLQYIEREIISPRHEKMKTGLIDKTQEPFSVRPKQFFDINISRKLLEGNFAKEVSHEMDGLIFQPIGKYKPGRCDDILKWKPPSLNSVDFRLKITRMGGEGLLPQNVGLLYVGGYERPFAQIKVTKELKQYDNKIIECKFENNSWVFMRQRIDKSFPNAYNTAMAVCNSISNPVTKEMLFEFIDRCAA
compound,measurement,setting,value
C[C@@H](O)[C@H](NC(=O)[C@@H]1CCCN1C(=O)[C@H](CO)NC(=O)c1ccc2c(c1)C(=O)OC21c2ccc(O)cc2Oc2cc(O)ccc21)C(=O)N[C@@H](COP(=O)(O)O)C(=O)N1CCC[C@H]1C(=O)N[C@@H](CO)C(=O)N[C@@H](Cc1ccc(O)cc1)C(=O)N[C@@H](COP(=O)(O)O)C(=O)N1CCC[C@H]1C(=O)N[C@H](C(=O)N[C@@H](CO)C(=O)O)[C@@H](C)O [Fluor-S2P3T4S5PP6S7Y1S2PP3T4S5],increase in Kd compared to wild-type Mce,[1],4 fold
same,effect of mutation on binding,[2],No effect in binding was observed
